The subject of assay [1] is Candida albicans. The experiment in a line: Antifungal activity against Candida albicans ATCC 10231 assessed as growth inhibition after 48 hrs by two-fold serial dilution assay. In kind it is functional. To be noted: ATCC 10231, 48 h. The method in brief:
(§1)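 Twofold serial broth dilution run on compounds giving inhibition zones of 13 mm or more. Organisms pre-grown in suitable broth at 37 °C, 24 h for bacteria and 48 h for fungi. Dilution series 200, 100, 50, 25, 12.5, 6.25. Each 5 mL tube inoculated with 0.1 mL and incubated 37 °C for 48 h. Tubes scored for presence or absence of growth.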

For assay [2], the system named is Candida albicans. Description: Antifungal activity against Candida albicans ATCC 10231 assessed as growth inhibition at 1 mg/mL after 48 hrs by agar-cup diffusion method. The class given is functional. To be noted: ATCC 10231, 48 h, read-out: DIZ. In short, it runs like this:
(§2)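 Agar-cup diffusion: 1 mL of 6 h broth culture seeded per 100 mL molten sterile agar at 45 °C and poured into plates. 8 mm cups cut, each filled with 0.1 mL of 1 mg/mL test solution. Incubated 37 °C for 24 h, 48 h for C. albicans. DMSO control per organism. Inhibition zone diameter in mm, mean of three measurements.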

The test system of assay [3] is Escherichia coli. Description: Antibacterial activity against Escherichia coli ATCC 25922 assessed as growth inhibition at 1 mg/mL after 24 hrs by agar-cup diffusion method. The class given is functional. As to conditions: ATCC 25922, 24 h, read-out: DIZ. The method in brief:
as §2

For assay [4], the system named is Bacillus spizizenii. Description: Antibacterial activity against Bacillus subtilis ATCC 6633 assessed as growth inhibition at 1 mg/mL after 24 hrs by agar-cup diffusion method. In kind it is functional. As to conditions: ATCC 6633, 24 h, read-out: DIZ. In short, it runs like this: as §2
Assay [5] relates to Aspergillus niger. The experiment in a line: Antifungal activity against Aspergillus niger assessed as growth inhibition at 1 mg/mL after 24 hrs by agar-cup diffusion method. The class given is functional, organism-based. The method in brief:
as §2

Assay [6] has as its system Escherichia coli. Description: Bactericidal activity against Escherichia coli ATCC 25922 after 18 hrs. In kind it is functional. To be noted: ATCC 25922, 18 h. The method in brief:
(§3)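 Continuation of the broth-dilution MIC test. A loopful from each tube without visible growth spread on a quarter of a Mueller-Hinton agar plate and incubated 18 h. Lowest concentration giving no growth on subculture taken as the MBC.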

Assay [7] has as its system Escherichia coli. The experiment in a line: Antibacterial activity against Escherichia coli ATCC 25922 assessed as growth inhibition after 48 hrs by two-fold serial dilution assay. The class given is functional. In short, it runs like this: as §1
For assay [8], the system named is Bacillus spizizenii. Description: Bactericidal activity against Bacillus subtilis ATCC 6633 after 18 hrs. To be noted: ATCC 6633, 18 h. The class given is functional. The method in brief: as §3
Assay [9] has as its system Bacillus spizizenii. The experiment in a line: Antibacterial activity against Bacillus subtilis ATCC 6633 assessed as growth inhibition after 48 hrs by two-fold serial dilution assay. In kind it is functional. The method in brief:
as §1

For assay [10], the system named is Staphylococcus aureus. Description: Bactericidal activity against Staphylococcus aureus ATCC 6538 after 18 hrs. In kind it is functional. As to conditions: ATCC 6538, 18 h. The method in brief: as §3
Assay [11] has as its system Staphylococcus aureus. Description: Antibacterial activity against Staphylococcus aureus ATCC 6538 assessed as growth inhibition after 48 hrs by two-fold serial dilution assay. The class given is functional. The method in brief:
as §1

Assay [12] has as its system Staphylococcus aureus. Description: Antibacterial activity against Staphylococcus aureus ATCC 6538 assessed as growth inhibition at 1 mg/mL after 24 hrs by agar-cup diffusion method. The class given is functional. To be noted: ATCC 6538, 24 h, read-out: DIZ. The method in brief: as §2
The subject of assay [13] is Pseudomonas aeruginosa. Description: Antibacterial activity against Pseudomonas aeruginosa ATCC 27853 assessed as growth inhibition at 1 mg/mL after 24 hrs by agar-cup diffusion method. In kind it is functional. To be noted: ATCC 27853, 24 h, read-out: DIZ. The method in brief:
as §2

The test system of assay [14] is Pseudomonas aeruginosa. Description: Bactericidal activity against Pseudomonas aeruginosa ATCC 27853 after 18 hrs. The class given is functional. To be noted: ATCC 27853, 18 h. The method in brief: as §3
In assay [15] the test system is Pseudomonas aeruginosa. The experiment in a line: Antibacterial activity against Pseudomonas aeruginosa ATCC 27853 assessed as growth inhibition after 48 hrs by two-fold serial dilution assay. In kind it is functional. The method in brief: as §1

In brackets after ≈: the same amount, converted by molar mass. Activity calls are given as the source filed them. The rule behind the calls is not given here. Some results are limits rather than exact numbers.

Turning to `Clc1ccccc1C(c1ccccc1)(c1ccccc1)n1ccnc1` [CLOTRIMAZOLE], the minimum inhibitory concentration (MIC) in assay [1] was determined as 6.25 µg/mL (≈ 18.1 µM).

Consider `CCOC(=O)c1sc(NC(=S)NC2CCCCC2)nc1C`, for which the zone of inhibition at 1000 µg/mL in [2], in assay [3], in [4], in assay [12] and in assay [13] was over 13 mm throughout. For the same compound, in assay [5], the “growth inhibition (GI)” value was “inactive”. In addition, the MBC was found to be 100 µg/mL (≈ 305 µM) in [6], 200 µg/mL (≈ 611 µM) in [8] and 100 µg/mL (≈ 305 µM) in assay [10]. The MIC in assay [7] (ATCC 25922, 48 h) is 50 µg/mL (≈ 153 µM); in assay [9] (ATCC 6633, 48 h), 100 µg/mL (≈ 305 µM); in assay [11] (ATCC 6538, 48 h), 50 µg/mL (≈ 153 µM).

In the case of `CCOC(=O)c1sc(NC(=S)Nc2ccc(C)cc2)nc1C`, the zone of inhibition at 1000 µg/mL in assay [2], in assay [3], in [4], in [12] and in assay [13] was over 13 mm throughout. Also, the “growth inhibition (GI)” value in assay [5] was “inactive”. Moreover, the MBC came out at 200 µg/mL (≈ 596 µM) in assay [14], 100 µg/mL (≈ 298 µM) in assay [6], 100 µg/mL (≈ 298 µM) in [8] and 50 µg/mL (≈ 149 µM) in [10]. Besides, the MIC in [15] (ATCC 27853, 48 h) came to 100 µg/mL (≈ 298 µM); in [7] (ATCC 25922, 48 h), 50 µg/mL (≈ 149 µM); in assay [9] (ATCC 6633, 48 h), 100 µg/mL (≈ 298 µM); in [11] (ATCC 6538, 48 h), 50 µg/mL (≈ 149 µM).

As to `C[C@@H]1[C@H](O)[C@@H](C)/C=C/C=C/C=C/C=C/C=C/C=C/C=C/[C@H](O[C@@H]2O[C@H](C)[C@@H](O)[C@H](N)[C@@H]2O)C[C@@H]2O[C@](O)(C[C@@H](O)C[C@@H](O)[C@H](O)CC[C@@H](O)C[C@@H](O)CC(=O)O[C@H]1C)C[C@H](O)[C@H]2C(=O)O` [AMPHOTERICIN B], the minimal inhibitory concentration (MIC) in assay [1] stood at 1.56 µg/mL (≈ 1.69 µM).

On to `CCOC(=O)c1sc(/N=C/c2cccs2)nc1C`, for which the zone of inhibition at 1000 µg/mL in assay [2], in assay [3], in [4], in assay [12] and in assay [13] was over 13 mm in each case. For the same compound, in assay [5], the “growth inhibition (GI)” value is “inactive”. Further, the values for the minimum bactericidal concentration (MBC) in assay [6], in assay [8] and in [10] were 100 µg/mL (≈ 357 µM), 200 µg/mL (≈ 713 µM) and 200 µg/mL (≈ 713 µM), respectively. Also, the MIC in [7] (ATCC 25922, 48 h) turned out to be 50 µg/mL (≈ 178 µM); in [9] (ATCC 6633, 48 h) it was 100 µg/mL (≈ 357 µM); in assay [11] (ATCC 6538, 48 h) it was 100 µg/mL (≈ 357 µM).

As for `CCOC(=O)c1sc(/N=C/c2ccco2)nc1C`, the zone of inhibition at 1000 µg/mL in assay [2], in [3], in assay [4], in [12] and in assay [13] was over 13 mm in each case. Also, the “growth inhibition (GI)” value in assay [5] was “inactive”. Also, the figures for the MBC in assay [6], in assay [8] and in assay [10] were 50 µg/mL (≈ 189 µM), 200 µg/mL (≈ 757 µM) and 100 µg/mL (≈ 378 µM), respectively. For the same compound, the MIC came out at 25 µg/mL (≈ 94.6 µM) in assay [7] (ATCC 25922, 48 h); 100 µg/mL (≈ 378 µM) in assay [9] (ATCC 6633, 48 h); 50 µg/mL (≈ 189 µM) in assay [11] (ATCC 6538, 48 h).

As to `Cc1nc(NC(=S)NC2CCCCC2)sc1C(=O)NN`, the zone of inhibition at 1000 µg/mL in [2], in [3], in [4], in assay [12] and in [13] was over 13 mm each time. Besides, in assay [5], the “growth inhibition (GI)” value was “inactive”. Moreover, the minimum bactericidal concentration (MBC) in [14] is 200 µg/mL (≈ 638 µM); in [6] it was 100 µg/mL (≈ 319 µM); in [8] it was 100 µg/mL (≈ 319 µM); in assay [10], 100 µg/mL (≈ 319 µM). Moreover, the minimal inhibitory concentration (MIC) is 100 µg/mL (≈ 319 µM) in assay [15] (ATCC 27853, 48 h); 50 µg/mL (≈ 160 µM) in assay [7] (ATCC 25922, 48 h); 100 µg/mL (≈ 319 µM) in assay [9] (ATCC 6633, 48 h); 100 µg/mL (≈ 319 µM) in [11] (ATCC 6538, 48 h).

As for `CCOC(=O)c1sc(NC=O)nc1C`, the zone of inhibition at 1000 µg/mL in assay [2], in assay [3], in assay [4], in [12] and in [13] was over 13 mm in each case. Moreover, the “growth inhibition (GI)” value in [5] is “inactive”. Further, the MBC in [8] and in assay [10] was 200 µg/mL (≈ 934 µM) throughout. The MIC in [9] (ATCC 6633, 48 h) was found to be 100 µg/mL (≈ 467 µM); in [11] (ATCC 6538, 48 h), 100 µg/mL (≈ 467 µM).

As to GENTAMICIN, the MIC in [15] came to 12.5 µg/mL; in assay [7] it was 3.12 µg/mL; in assay [9], 12.5 µg/mL; in assay [11], 3.12 µg/mL.

As for `Cc1nc(NC(=S)Nc2ccccc2)sc1C(=O)NN`, the zone of inhibition at 1000 µg/mL in assay [2], in assay [3], in [4], in assay [12] and in assay [13] was over 13 mm in each case. In addition, the “growth inhibition (GI)” value in assay [5] was “inactive”. In addition, the results for the MBC in assay [6], in assay [8] and in assay [10] were 100 µg/mL (≈ 325 µM), 200 µg/mL (≈ 651 µM) and 100 µg/mL (≈ 325 µM), respectively. Besides, the MIC in assay [7] (ATCC 25922, 48 h) was 100 µg/mL (≈ 325 µM); in [9] (ATCC 6633, 48 h) it was 100 µg/mL (≈ 325 µM); in assay [11] (ATCC 6538, 48 h), 50 µg/mL (≈ 163 µM).

`CC1(C)S[C@@H]2[C@H](NC(=O)[C@H](N)c3ccccc3)C(=O)N2[C@H]1C(=O)O.O.O.O` [AMPICILLIN TRIHYDRATE]: the MIC in [15] (ATCC 27853, 48 h) amounted to 12.5 µg/mL; in [7] (ATCC 25922, 48 h), 6.25 µg/mL; in [9] (ATCC 6633, 48 h) it was 12.5 µg/mL; in assay [11] (ATCC 6538, 48 h) it was 6.25 µg/mL.
